Bioassay records (PubChem)
Sampled rows, rich in hits. Any-hit rate of the full collection: about 3.1%.
KCNQ1 act: potentiates or activates the human KCNQ1 potassium channel; P51787; CHO-K1 KCNQ1, thallium flux FluxOR fluorescence; active compounds read high; B-score at 10 µM; 310,000 tested, 0.35% active; AID 2648;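 active means fluorescence ratio B-score, a plate-corrected score, at least three library SD, with initial intensity B-score within 5 SD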
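assay system = CHO-K1 cells stably expressing KCNQ1 | medium = assay buffer, equal DMSO in all wells | timing = 37 °C overnight plating, 90-min dark dye load, 20-min compound pretreatment | measured by = kinetic FluxOR thallium fluorescence, 10-s 1-Hz baseline, 110-s post-stimulus read | measure = fluorescence change relative to baseline, converted to B score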
hERG rescue: hERG (human) protection from proarrhythmic block; 310,000 tested, 0.51% active; activation (rescue from dofetilide block), less the hit threshold, % at 10 µM; CHO-hERG, FluxOR thallium flux, dofetilide IC70 present; Q12809; AID 1511;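 active means activation above the mean of controls blocked by dofetilide plus 5 SD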;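 further: thallium influx through hERG after potassium depolarization seen as dye fluorescence rise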
KCNQ1 block: inhibitors of human KCNQ1 potassium channel | P51787 | CHO-K1 KCNQ1, FluxOR thallium flux fluorescence; active compounds read high | B-score at 10 µM | 310,000 tested, 1.3% active;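 active means compounds whose thallium flux B-score, printed positive for inhibition, exceeds three library SD while starting fluorescence stays within three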;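 further: channel opened by potassium depolarization with thallium stimulus after 20 min compound exposure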
KCNK3 inh: human KCNK3 channel inhibition, primary screen | AID 602410 | B-score at 10 µM | 340,000 tested, 0.84% active | O14649 | CHO-KCNK3 thallium flux, FluxOR fluorescence; active compounds read low;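 active means B-score under library mean minus 4 SD, starting fluorescence ratio at most library mean plus 5 SD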;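 further: more negative B-score means stronger inhibition of thallium flux through KCNK3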
Target sequence (O14649 whole entry, looked up): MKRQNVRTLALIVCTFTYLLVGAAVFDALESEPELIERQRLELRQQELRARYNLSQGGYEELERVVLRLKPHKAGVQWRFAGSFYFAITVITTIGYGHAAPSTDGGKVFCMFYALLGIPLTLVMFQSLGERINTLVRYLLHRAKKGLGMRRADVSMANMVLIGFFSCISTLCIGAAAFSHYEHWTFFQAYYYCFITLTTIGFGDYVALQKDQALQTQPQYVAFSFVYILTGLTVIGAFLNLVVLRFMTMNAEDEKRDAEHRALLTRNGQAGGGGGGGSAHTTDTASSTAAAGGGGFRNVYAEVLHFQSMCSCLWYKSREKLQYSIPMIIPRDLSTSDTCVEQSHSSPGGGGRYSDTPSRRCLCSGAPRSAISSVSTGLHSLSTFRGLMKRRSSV
KCNK9 inh: human KCNK9 channel inhibition | Q9NPC2 | HEK293 KCNK9, FluxOR thallium flux fluorescence; active compounds read low | B-score at 10 µM | 310,000 tested, 1.2% active;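 active means ratio B-score over 3 SD below the library mean, with starting fluorescence within 5 SD of its mean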;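 further: negative B-score means less thallium flux so channel inhibition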
KCNK3 inh conf: human KCNK3 channel inhibition, confirmation assay | CHO-KCNK3 thallium flux, FluxOR fluorescence; 0% buffer, 100% carvedilol maximal block | 2,400 tested, 99% active | ratio percent of control, % at 10 µM | shares compounds with KCNK3 inh;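 active means ratio percent of control, averaged over triplicates, above buffer control mean plus 5 SD, cut at about 64% in these data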;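 further: ratio is the fluorescence rise from min to max over baseline after thallium stimulus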
KCNK3 uninduced: activity in cells without induced KCNK3 expression | shares compounds with KCNK3 inh | non-induced KCNK3 parental cells, FluxOR thallium flux; active compounds read low | thallium flux ratio (lower = more inhibition) at 10 µM | 2,400 tested, 40% active | AID 651747;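 active means thallium flux ratio, averaged over three wells, more than 5 SD below the buffer control mean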;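 further: host cells are CHO cells without KCNK3 induction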
Numbers stand for hits; . = inactive; / = not tested or not shown.

SMILES	KCNQ1 act	hERG rescue	KCNQ1 block	KCNK3 inh	KCNK9 inh	KCNK3 inh conf	KCNK3 uninduced
COc1ccc(CCN2C(=S)N(C)C(=O)C2CC(=O)Nc2ccc(OC)cc2)cc1 (centres undefined)	.	.	.	-9.2	.	86	0.15
Cc1ccc(Cl)cc1N1CCN(S(=O)(=O)c2ccc3c(c2)CC(=O)N3C)CC1	.	.	.	.	.	/	/
N#C/C(=C\c1c(N2CCN(Cc3ccccc3)CC2)nc2ccccn2c1=O)S(=O)(=O)c1ccccc1	.	.	.	-9	.	103	.
O=C(/C=C/Nc1ccc(Oc2ccccc2Cl)cc1)c1ccco1	.	.	.	-14	.	107	.
CC(C)Cc1nnc(NC(=O)c2ccc(S(=O)(=O)N3CCCC3)cc2)s1	/	/	/	.	/	/	/
O=C1CCC(c2ccc3ccccc3c2)O1 (centres undefined)	/	/	/	.	/	/	/
O=[N+]([O-])c1cccc(CSc2ncnc3ccccc23)c1	.	.	.	-9.6	.	84	.
CCN(C(=O)C1CCCN(c2ncnc3c2nc2n3CCCCC2)C1)c1cccc(Cl)c1 (centres undefined)	.	.	.	-12	.	89	.
O=C(CSc1nc2ccccc2c(=O)n1CCCN1CCOCC1)Nc1ccccc1OC(F)F	/	/	/	.	/	/	/
CCOC(=O)c1c(CN2CCNCC2)nc2ccc(Cl)cc2c1-c1ccccc1	/	/	/	.	/	/	/
CCCCC(=O)Nc1cccc(-c2nnc(-c3ccccc3)o2)c1	.	.	.	.	-6.7	123	.
COc1ccc(C(=O)NC(=O)CSc2nc3nc(C)cc(C)n3n2)cc1	/	/	/	.	/	/	/
CCOC(=O)N1CCN(C(=O)CSCC(=O)Nc2nc(-c3ccc(-c4ccccc4)cc3)cs2)CC1	.	.	6	-10.3	.	117.0	0.147
COc1cc2c(cc1OC)C(c1ccccc1)N(C(=O)c1ccco1)CC2 (centres undefined)	.	.	.	-11	.	97	.
COc1ccccc1OCC(=O)/C=C1/N(C)c2ccccc2C1(C)C	.	.	.	.	.	/	/
CC(C)(C)C(=O)Nc1ccccc1C(=O)NCc1ccco1	.	.	.	-9.3	.	65	.
CCCC(CCC)C(=O)Nc1cccc(-c2cn3c(n2)SCC3)c1	.	.	.	-8.72	.	99.3	.
O=C(Cc1cccs1)Nc1ccc(-c2nnc(-c3ccccc3)o2)cc1	.	.	.	.	.	/	/
Clc1cccc(-c2nc(NCCCN3CCOCC3)c3ccccc3n2)c1	.	.	.	-9.37	.	90.7	0.152
CC(C)(C)NC(=O)c1cc(NC(=O)c2cccs2)cc(NC(=O)c2cccs2)c1	.	.	.	-10.8	-7.19	100.3	.
COc1ccc(-c2ccc(C3C(C#N)=C(N)Oc4n[nH]c(C)c43)o2)cc1 (centres undefined)	.	.	.	-11	.	89	.
CCCc1cc(=O)oc2cc(OCC(=O)NCC(O)c3ccccc3)ccc12 (centres undefined)	.	.	.	.	.	/	/
CC(=O)Oc1cc(C)cc2oc(=O)cc(-c3ccccc3)c12	.	.	.	.	.	/	/
Cc1ccc(-c2cc(C(=O)N3CCCCC3)c3ccccc3n2)cc1C	.	.	.	-8.9	.	85	0.15
CCOC(=O)c1[nH]c2ccccc2c1NC(=O)NC1CCCCC1	.	.	.	.	.	/	/
SMILES	KCNQ1 act	hERG rescue	KCNQ1 block	KCNK3 inh	KCNK9 inh	KCNK3 inh conf	KCNK3 uninduced
Cc1cccn2c(=O)c(/C=C(\C#N)S(=O)(=O)c3ccccc3)c(N3CCN(Cc4ccccc4)CC3)nc12	.	.	.	-10	.	108	.
CCN(C(=O)CSc1nc2ccccc2c(=O)n1Cc1ccc(C)cc1)C1CCS(=O)(=O)C1 (centres undefined)	.	.	.	-9.5	.	97	.
CN(Cc1ccccc1F)C(=O)COc1ccc(C(=O)c2ccccc2)cc1	.	.	.	-12	-7.7	119	.
COCCN(C(=S)Nc1cc(C)cc(C)c1)C(C)c1ccco1 (centres undefined)	.	.	.	-9	.	85	.
S=C1NCCc2ccc(Cl)cc2C1c1ccccc1Cl (centres undefined)	.	.	.	-11.1	-6.73	123.0	.
Cc1ccc(NC(=O)Cn2ccnc2)cc1C	.	.	.	.	.	/	/
CC1CCN(C(=O)Nc2cccc(NC(=O)N3CCC(C)CC3)c2)CC1	.	.	.	-9	.	112	.
Cc1cc(C)c(C)c(S(=O)(=O)N2CCN(c3ccccn3)CC2)c1C	.	.	.	.	.	/	/
COc1ccc(N2Nc3n[nH]c(N)c3N2)cc1	.	.	.	.	.	/	/
CC(C)C[C@H](NC(=O)OC(C)(C)C)C(=O)N/N=C/c1ccc2nccnc2c1	.	.	.	.	.	/	/
Cc1cccc(CSC2=NCCN2S(=O)(=O)c2ccc(F)cc2)c1	.	.	.	-8.9	.	105	.
CCOc1cc(C(=S)N2CCOCC2)ccc1OC(=O)c1ccccc1	.	.	.	-8.92	.	91.7	.
O=C(Cc1ccc(Cl)cc1)NC(=S)Nc1ccccc1N1CCOCC1	/	/	/	.	/	/	/
CN(Cc1ccno1)Cc1cn(C)nc1-c1ccc(Oc2ccccc2)cc1	.	.	.	-10	.	91	.
O=C(Nc1ccccc1)c1ccccc1OCC(O)CN1C(=O)c2ccccc2S1(=O)=O (centres undefined)	.	.	.	.	.	/	/
CCC/C(O)=C1\C(=O)CCCC1=NCCc1ccc(OCC)c(OCC)c1	.	.	.	-9.2	.	117	.
COCCNC(=O)c1onc(CSc2cc(C)ccc2C)c1C(=O)O	.	.	.	.	.	/	/
COc1ccc(-c2[nH]n(-c3ccc([N+](=O)[O-])cc3)c(=O)c2C=NCc2ccc(F)cc2)cc1	.	.	.	.	.	/	/
COc1ccc(C)cc1-n1c(SCC(=O)Nc2cc(C)on2)nc2ccccc2c1=O	.	.	.	.	.	/	/
COc1ccc2nc(NC(=O)c3ccccc3O)sc2c1	.	.	.	.	.	/	/
CC1=C(C(=O)Nc2cccc(C(=O)NC3CCCC(C)C3C)c2)SCCO1 (centres undefined)	.	.	.	-9.3	.	97	.
CCCCOc1ccc(-c2nnn(C(C)(C)C(=O)OC)n2)cc1	.	.	.	-11	-6.6	96	.
CC(=O)c1c(C)[nH]c(C(=O)Nc2ccc(F)c(F)c2F)c1C	.	.	.	.	.	/	/
Cc1cc(CN2CCOCC2)c(O)c(C2(C)CCCCC2)c1	.	.	.	-9.7	.	108	.
CCC(=O)N(Cc1ccco1)c1nc(-c2ccccc2)cs1	.	.	.	.	.	/	/
CCN(CC)C(=O)Cn1cc(S(=O)(=O)CC(=O)Nc2ccc(F)cc2)c2ccccc21	.	.	.	.	.	/	/
